Experimental findings from ChEMBL document CHEMBL4368872, “Synthesis and anticonvulsant activity of phenoxyacetyl derivatives of amines, including aminoalkanols and amino acids” (Medchemcomm, 2018) are described below.

Molecules are shown by their SMILES. Calls of active or inactive are those of the source.

Data set [1] concerns Mus musculus. Description: Anticonvulsant activity in ip dosed CF-1 mouse model of maximal electroshock-induced seizure assessed as suppression of tonic hind limb extension. Format: functional. The following applies: CF-1, ip.
Data set [2] relates to Mus musculus. As to the kind of experiment: Anticonvulsant activity in CF-1 mouse model of maximal electroshock-induced seizure assessed as suppression of tonic hind limb extension at 30 mg/kg, ip measured at 0.5 hrs post dose. Format: functional, organism-based. The method, boiled down: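 Mice dosed i.p. and given maximal electroshock at 50 mA. Read-out is protection, reported as number protected / number tested at 0.25, 0.5, 1 and 4 h after dosing.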

For data set [3], the system named is Mus musculus. Description: Anticonvulsant activity in CF-1 mouse model of subcutaneous pentylenetetrazole-induced seizure assessed as reduction in convulsions at 30 mg/kg, ip measured at 4 hrs post dose. Type of data set: functional, organism-based. The method, boiled down: (§1)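 Mice dosed i.p., then given pentylenetetrazole 85 mg/kg in 0.9% NaCl s.c. into the posterior midline of the neck. Seizures watched for at least 30 min. Scored as protected / tested at 0.5 and 4 h.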

Data set [4] has as its system Mus musculus. As to the kind of experiment: Anticonvulsant activity in CF-1 mouse model of subcutaneous pentylenetetrazole-induced seizure assessed as reduction in convulsions at 100 mg/kg, ip measured at 4 hrs post dose. Format: functional, organism-based. The method, boiled down:
as §1

The nature of data set [5]: Neurotoxicity in CF-1 mouse at 100 mg/kg, ip measured after 0.5 hrs by rotarod test. Type of data set: toxicity, organism-based. The following applies: in vivo. The method, boiled down: (§2)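 Mice dosed i.p. were placed on a 1 in. knurled rod turning at 6 rpm. Toxicity was scored as failure to keep balance for at least 1 min, i.e. falling off three or more times. Results are reported as animals showing toxicity / animals tested at each time point.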

The nature of data set [6]: Neurotoxicity in CF-1 mouse at 300 mg/kg, ip measured after 4 hrs by rotarod test. Type of data set: toxicity, organism-based. As to conditions: in vivo. The method, boiled down: as §2
The subject of data set [7] is Mus musculus. As to the kind of experiment: Anticonvulsant activity in CF-1 mouse assessed as protection against 44 mA current-induced seizure at 120 mg/kg, ip after 15 mins by 6 Hz psychomotor test. Format: functional, organism-based. The method, boiled down:
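Mice dosed i.p. (30, 100, 300 mg/kg; one line at 120 mg/kg read at 15 min). Corneal stimulation at 6 Hz, 44 mA for 3 s from a constant-current device induces a psychomotor seizure with stunned posture, forelimb automatisms, clonus, vibrissae twitching and Straub tail. Scored as number of animals protected / number tested (4 per group) at 0.5 and 2 h.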

Data set [8] relates to Rattus norvegicus. As to the kind of experiment: Anticonvulsant activity in Sprague-Dawley rat model of maximal electroshock-induced seizure assessed as suppression of tonic hind limb extension at 30 mg/kg, po measured at 2 hrs post dose. Format: functional, organism-based. The method, boiled down:
(§3)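 Rats given 30 mg/kg p.o. and tested by maximal electroshock at 150 mA. Scored as number protected / number tested (4 per group) at 0.25, 0.5, 1, 2 and 4 h after dosing.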

Data set [9] in a line: Neurotoxicity in Sprague-Dawley rat at 30 mg/kg, po measured after 0.25 hrs by rotarod test. Type of data set: toxicity, organism-based. The following applies: in vivo. The method, boiled down:
(§4)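 Rat neurotoxicity after i.p. or p.o. dosing was scored as animals impaired / animals tested at each time point. For p.o. dosing, TD50 was obtained by probit analysis.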

The nature of data set [10]: Neurotoxicity in Sprague-Dawley rat at 30 mg/kg, po measured after 0.5 hrs by rotarod test. Type of data set: toxicity, organism-based. As to conditions: in vivo. The method, boiled down: as §4
Data set [11] in a line: Neurotoxicity in Sprague-Dawley rat at 300 mg/kg, ip measured after 0.25 hrs by rotarod test. Format: toxicity, organism-based. The following applies: in vivo. The method, boiled down:
as §4

A short description of data set [12]: Neurotoxicity in Sprague-Dawley rat at 30 mg/kg, ip measured after 1 hr by rotarod test. Type of data set: toxicity, organism-based. As to conditions: in vivo. The method, boiled down: as §4
Data set [13] is described as follows: Neurotoxicity in Sprague-Dawley rat at 100 mg/kg, ip measured after 1 hr by rotarod test. Format: toxicity, organism-based. As to conditions: in vivo. The method, boiled down:
as §4

Data set [14] can be described thus: Neurotoxicity in Sprague-Dawley rat at 30 mg/kg, ip measured after 4 hrs by rotarod test. As to conditions: in vivo. Type of data set: toxicity, organism-based. The method, boiled down:
as §4

The subject of data set [15] is Rattus norvegicus. Description: Anticonvulsant activity in hippocampal kindling Sprague-Dawley rat model assessed as after discharge time at 100 mg/kg, ip administered as single dose measured after 105 mins. Format: functional. The method, boiled down:
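Rats implanted with a hippocampal electrode and kindled with suprathreshold trains (200 µA, 10 s, 50 Hz) every 30 min for 6 h on alternate days until fully kindled. One week later they received a single i.p. dose. Seizure score (Racine scale) and afterdischarge duration were recorded at 0–135 min and compared with the control stimulus given 15 min before dosing; each animal served as its own control. Values are mean ± SEM.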

Another data set relates to Astrocyte. As to the kind of experiment: Cytotoxicity against mouse astrocytes assessed as effect on cell proliferation at 10 to 200 uM after 72 hrs by crystal violet staining based spectrophotometric method. The method, boiled down: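 Proliferation in mouse astrocyte line: 1×10^4 cells per well, exposed 24 h after seeding to 10–200 µM for 72 h. Fixed in 3.7% formaldehyde, stained 10 min with 0.01% crystal violet, dye eluted with methanolic citric acid/sodium citrate, OD at 540 nm.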

Data set [16] is described as follows: Half life in rat liver microsomes at 20 uM preincubated for 15 mins followed by NADPH generating system addition and measured by LC-MS/MS analysis. Format: ADME, Microsome. The method, boiled down: (§5)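 Test compound at 20 µM preincubated 15 min with male rat liver microsomes (0.4 mg ml⁻¹) in 100 mM potassium phosphate, pH 7.4. Started with NADP⁺ (3.4 mM), glucose 6-phosphate (7.7 mM) and G6PDH (0.6 U ml⁻¹). Run 5–60 min at 37 °C in duplicate, stopped with cold perchloric acid plus internal standard, supernatant analysed by LC-MS/MS. Half-life and Cl_int derived by literature methods.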

Data set [17] can be described thus: Intrinsic clearance in rat liver microsomes at 20 uM preincubated for 15 mins followed by NADPH generating system addition and measured after 5 to 60 mins by LC-MS/MS analysis. Type of data set: ADME, Microsome. As to conditions: read-out: CLH. The method, boiled down:
as §5

Data set [18] is described as follows: Mutagenicity in Salmonella typhimurium TA1535 assessed as mutagenicity index at 50 to 500 ug/plate preincubated for 30 mins followed by top agar addition and measured after 48 hrs in presence of liver S9 fraction by Ames test. Type of data set: toxicity, subcellular. As to conditions: salmonella enterica subsp. enterica serovar typhimurium, s9, 48 h. The method, boiled down: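 Ames plate incorporation in S. typhimurium TA100 or TA1535, with or without S9. Overnight culture, compound in DMSO (50–500 µg per plate) and buffer or S9 mix preincubated 30 min at 37 °C, then top agar on glucose minimal agar. Incubated 48 h at 37 °C, revertants counted in triplicate. Vehicle negative control; NaN3 (−S9) and 2AA (+S9) positive controls. MI = revertants with compound / negative-control revertants; MI ≥ 2 with dose-response counts as positive.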

Data set [19] deals with Salmonella typhimurium. Description: Antimutagenic activity against Salmonella typhimurium TA100 assessed as inhibition of NaN3-induced mutation at 100 ug/plate preincubated for 30 mins followed by top agar addition and measured after 48 hrs in presence of liver S9 fraction by Ames test relative to control. Type of data set: organism-based. As to conditions: salmonella enterica subsp. enterica serovar typhimurium, s9, 48 h.

Data set [20] deals with Salmonella typhimurium. Description: Antimutagenic activity against Salmonella typhimurium TA1535 assessed as inhibition of NaN3-induced mutation at 50 ug/plate preincubated for 30 mins followed by top agar addition and measured after 48 hrs in presence of liver S9 fraction by Ames test relative to control. As to conditions: salmonella enterica subsp. enterica serovar typhimurium, s9, 48 h. Type of data set: organism-based.

Data set [21] concerns Rattus norvegicus. As to the kind of experiment: Anticonvulsant activity in Sprague-Dawley rat model of maximal electroshock-induced seizure assessed as suppression of tonic hind limb extension at 30 mg/kg, po measured at 4 hrs post dose. Type of data set: functional, organism-based. The method, boiled down: as §3

With `Cc1cccc(C)c1OCC(=O)N[C@H](C)CO`, the median effective dose (ED50) with Mus musculus [1] worked out at 97.9 mg/kg. The result in the data set with Mus musculus [2], in the data set with Mus musculus [3], in the data set with Mus musculus [4] and in the data set with Rattus norvegicus [8] was inactive. Besides, the Activity entry in data set [5] was “Non-Toxic”; in data set [6], “Non-Toxic”; in data set [9] it was “Non-Toxic”; in [10], “Non-Toxic”; in [11] it was “Toxic”; in data set [12], “Non-Toxic”. Moreover, the Activity entry (in data set [13]; in [14]; in the data set with Astrocyte) was “Non-Toxic” each time. Further, the result in the data set with Mus musculus [7] was Active. Further, in the data set on Rattus norvegicus [15], the Time came out at 77 s. The compound also showed a half-life at 20 µM in data set [16] of 3.04 h. Further, in [17], the microsomal CLint at 20 µM came out at 9.5 µL/min/mg. The Activity index in data set [18] lay within 0.7 to 1.7. Further, the entries for the “inhibition (INH)” value with Salmonella typhimurium [19] and in the data set with Salmonella typhimurium [20] were 43% and 29%, respectively.

On to `CCC(O)CNC(=O)COc1c(C)cccc1C` (stereo unspecified), for which the outcome in the data set with Mus musculus [2], in the data set with Mus musculus [3], in the data set with Mus musculus [4], in the data set on Rattus norvegicus [8] and with Rattus norvegicus [21] was inactive. Further, the Activity result in data set [5], in data set [6], in data set [9], in data set [10] and in [13] was “Non-Toxic” in each case. In data set [16], this compound gave a half-life at 20 µM of 0.507 h. The microsomal CLint at 20 µM in data set [17] came out at 57 µL/min/mg. In addition, in data set [18], the Activity index was in the range of 0.7 to 1.7. In addition, the “inhibition (INH)” value with Salmonella typhimurium [19] came out at 26%; in the data set with Salmonella typhimurium [20], 42%.
